Laboratory results: ChEMBL document CHEMBL4513216, “Probing the Open Global Health Chemical Diversity Library for Multistage-Active Starting Points for Next-Generation Antimalarials” (ACS Infect Dis, 2020)

Test: Toxicity liver stage against HepG2, at 10uM
Type: cell-based
Parameters: test concentration 10 uM, cell line HepG2-A16-CD81EGFP
Details: human, HepG2-A16-CD81EGFP cells; read-out: INHIBITION
In short: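 Uninfected HepG2-A16-CD81EGFP cells, 3 × 10^3 per well, 1536-well, plated on prespotted compound at 10 μM final, parasite-free screening media added to match infected plates; puromycin 10 μM positive, DMSO 0.5% negative; run in parallel with 48 h PbLuc assay at 37 °C, 5% CO2; viability by CellTiter-Glo luminescence, normalized to controls.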

Row | SMILES | cytotoxicity at 10 µM [%]
1 | CC(C)(C)c1coc([C@@H]2COCCN2Cc2ccccn2)n1 | -4.04
2 | O[C@@H]1C[C@@H](c2nc(Cc3ccccc3)no2)N(CC2CC2)C1 | -3.5
3 | COCCn1ccc(=O)c(OCC(=O)Nc2cccc(OC)c2)c1C | -2.74
4 | Cn1nnc2c(N3CC(C(=O)NCc4cccs4)C3)ncnc21 | 4.29
5 | O=C(C1CC=CC1)N1CCC2(CCC(=O)N2Cc2cccc(F)c2)CC1 | -3.2
6 | Cc1ccoc1C(=O)N1CC[C@@H]2O[C@@H](C)C[C@H]2C1 | 2.26
7 | Cc1nn(C)c2c(NCCn3cccn3)ncnc12 | -1.26
8 | CCN(CC)CCCNCc1cc2cccc(C)c2[nH]c1=O | -7.06
9 | CN(C)c1nccc(C2CCN(C(=O)CO)CC2)n1 | -23.6
10 | Cc1ccc2[nH]c(=O)c(CNCCCN3CCOCC3)cc2c1 | -14.9
11 | COCC(=O)N1CCN(Cn2nc(C)c(Br)c2C)CC1 | 0.633
12 | N#Cc1cc(C#N)c(SCCC(=O)Nc2ccc(F)cc2)nc1N | 4.89
13 | Cc1ccc(-c2nc(C(=O)N3CCCCC3CNS(C)(=O)=O)cs2)cc1 (centres undefined) | -2.14
14 | CCCN1CCC(NCc2ccncc2)CC1 | -6.79
15 | CN(CC(=O)N1CCN(c2ccccn2)CC1)c1ccc(Cl)cn1 | -2.3
16 | Cc1ccsc1C(=O)N1CCC(Nc2cccnc2)CC1 | -136
17 | CN(C)C(=O)Cc1ccc(NC(=O)NC2CCCC2)cc1 | -1.92
18 | O=C(c1ccncc1)N1CCn2c(nnc2-c2ccccc2)C1 | 4.45
19 | Cc1cccc(-c2c[nH]c(C3CCCN3C(=O)c3cc(C)n[nH]3)n2)c1 (centres undefined) | 4
20 | N#CCCN(Cc1cccnc1)C(=O)c1cccc(-n2cnnn2)c1 | 2.99
21 | CCc1noc(CN(CCS(C)(=O)=O)C(C)(C)C)n1 | -0.718
22 | O=C(Nc1ccc(-n2ccnc2)c(F)c1)C1CCN(C(=O)C2CC2)CC1 | 1.21

Row | SMILES | cytotoxicity at 10 µM [%]
23 | O=C(NCCOc1ncc(Cl)cc1Cl)c1ccncc1F | -3.78
24 | CC[C@H](C)[C@H](N)C(=O)Nc1nc(-c2cnc(N(C)CCO)nc2)cs1 | -9.27
25 | Cc1cccc(C)c1C(=O)N1C[C@@H](CN2CCOCC2)[C@@H](CO)C1 | 0.0453
26 | CCCc1nnc(N(C)CC2CCCN(CC)C2)o1 (centres undefined) | -4.1
27 | CC1=CC[C@@H]2CN(C(=O)c3ccc(-c4cc[nH]n4)cc3)C[C@@H]2C1 | 5.15
28 | Cc1ccc(C)c(OCCN(C)C(=O)CCc2cn[nH]c2)c1 | 1.69
29 | CN1CCN(S(=O)(=O)c2ccc3c(c2)CN(C(=O)C(C)(C)C)CC3)CC1 | -8.91
30 | CCCN1CCC(CC(=O)NCCc2nc(C)cc(C)n2)CC1 | -13.7
31 | CC(C)CN1CCN(Cc2nc3c(s2)CCCC3)[C@H]2CS(=O)(=O)C[C@H]21 | 8.19
32 | COc1ccc(C(=O)NCc2cccnc2N2CCOCC2)o1 | 3.1
33 | O=c1c(CN2CCCCC2)coc2ccc(Cl)cc12 | -2.56
34 | CNc1nc2c(c(C(=O)N3CCCC3)n1)CN(C(=O)CCSC)CC2 | -114
35 | CC(C)n1cnnc1CN(C)Cc1cnc(-c2ccccn2)nc1 | 11.9
36 | c1cn(Cc2nnc(C3CCN(C4CCNCC4)CC3)n2C2CC2)cn1 | 1.74
37 | Cn1cc(C2CCCN2C(=O)c2cn(-c3ccccc3)nn2)cn1 (centres undefined) | -24
38 | Cc1nccn1CCCC(=O)N1CCCC(c2noc(C(C)C)n2)C1 (centres undefined) | -35.8
39 | CCc1[nH]ncc1C(=O)N1CCCC(n2cncn2)C1 (centres undefined) | -18.9
40 | Cc1nc(C)c(C(=O)NCCNc2ncccc2C(F)(F)F)s1 | -3.08
41 | CCNC(=O)[C@@H]1CCCN1[C@@H](C(=O)NC)c1ccccc1OC | -4.51
42 | CN1CC2(CNCCN(C(=O)Nc3ccccc3)C2)CC1=O (centres undefined) | 1.26
43 | Cn1cc(CN2C[C@H]3CN(c4cncnc4)C(=O)[C@H]3C2)cn1 | -0.0682
44 | O=C1CCCC2=Nc3nonc3NC(c3ccc(F)cc3F)C12 (centres undefined) | 2.43
